The structures appear in SMILES notation.

For the first assay, the target named is T1, Cysteinyl leukotriene receptor 1 (Cavia porcellus) (UniProt Q2NNR5).
T1 sequence (whole entry): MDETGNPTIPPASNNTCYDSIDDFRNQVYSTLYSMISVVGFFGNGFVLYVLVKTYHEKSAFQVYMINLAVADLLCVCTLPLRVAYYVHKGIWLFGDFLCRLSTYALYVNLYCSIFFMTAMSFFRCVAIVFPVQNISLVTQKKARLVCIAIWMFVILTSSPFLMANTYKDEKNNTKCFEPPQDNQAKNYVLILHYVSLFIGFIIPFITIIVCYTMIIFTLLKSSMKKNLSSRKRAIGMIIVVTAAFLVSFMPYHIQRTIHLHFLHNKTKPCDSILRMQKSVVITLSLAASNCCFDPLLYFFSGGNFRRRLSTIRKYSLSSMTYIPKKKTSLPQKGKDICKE
In words: Dissociation constant (KB) […] was evaluated in vitro in isolated guinea pig tracheal strips.
Details: not given
As for `COc1cc(C(=O)O)ccc1COc1ccc(C(C)=O)c(O)c1C`, the Kb turned out to be 850 nM.

The species entered for a further assay is Cavia porcellus. In words: Percent inhibition of the leukotriene E4 (LTE4)-induced contraction of guinea pig tracheal spirals at 10 uM concentration. In kind it is functional. To be noted: Trachea. Put shortly: (§1)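 Guinea pig tracheal spirals were split into paired sections in 10 mL baths of modified Krebs at 37 °C, gassed with 95% O₂/5% CO₂, under 2 g resting tension. After 60 min equilibration (washes every 15 min), reproducible contractions to 8 nM LTD₄ or 8 nM LTE₄ were obtained. Compound was added for 10 min, then agonist challenge repeated; percent inhibition is relative to the vehicle-treated paired section.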
The molecule `CCCc1c(OCc2ccc(C(=O)O)cc2OC)ccc(C(=O)NC)c1O` came in with an inhibition at 10 µM of 50%.
Same read-out and setting: the value for `CCCc1cc2ccccc2cc1OCc1ccc(C(=O)O)cc1OC` was 51%.
Turning to `CCCc1c(OCc2ccc(C(=O)O)cc2OC)ccc(C(C)=O)c1OCc1ccc(OC)cc1`, the inhibition at 10 µM turned out to be 25%.
`CCCNc1c(C(C)=O)ccc(OCc2ccc(C(=O)O)cc2OC)c1CCC` displayed an inhibition at 10 µM of 61%.
For the molecule `C=CCc1c(OCc2ccc(C(=O)O)cc2OC)ccc(C(C)=O)c1O`, the inhibition at 10 µM stood at 100%.
Same read-out and setting: the result for `COc1cc(C(=O)O)ccc1COc1ccc(C(C)=O)c(OCc2ccccc2)c1` reads 24%; that for `CCCCCCOc1c(C(C)=O)ccc(OCc2ccc(C(=O)O)cc2OC)c1CCC`, 22%.
Turning to `COc1cc(C(=O)O)ccc1COc1ccc(C(C)=O)c(O)c1CCCC(C)=O`, at 10 µM the inhibition was 21%.
As for `COc1cc(C(=O)O)ccc1CN(Cc1ccccc1)c1ccc(C(C)=O)c(O)c1`, testing at 10 µM gave an inhibition of 36%.
Consider `C/C=C/c1cc(=O)oc2c(CCC)c(OCc3ccc(C(=O)O)cc3OC)ccc12`, for which 10 µM produced 21% inhibition.
`CCCc1c(N(Cc2ccc(C(=O)O)cc2OC)C(=O)c2ccccc2)ccc(C(C)=O)c1O` showed an inhibition at 10 µM of 12%.
The same measure, in the same setting: the value for `COc1cc(C(=O)O)ccc1COc1ccc(C(C)=O)c(O)c1C/C=C/c1ccccc1` was 32%.
Molecule `CC/N=C(/NCC)NCCCC[C@@H](NC(=O)[C@H](Cc1ccc(O)cc1)NC(=O)[C@H](CO)NC(=O)[C@@H](Cc1c[nH]c2ccccc12)NC(=O)[C@@H](Cc1ccc(Cl)cc1)NC(=O)[C@@H](Cc1ccc(Cl)cc1)NC(C)=O)C(=O)N[C@@H](CC(C)C)C(=O)N[C@@H](CCCN=C(N)N)C(=O)N1CCC[C@H]1C(=O)N[C@H](C)C(N)=O` showed an inhibition at 10 µM of 40%.
As to `C/C=C\c1cc(=O)oc2c(CCC)c(OCc3ccc(C(=O)O)cc3OC)ccc12`, the inhibition at 10 µM is 23%.
Same read-out and setting: the value for `CCCc1c(OCc2ccc(C(=O)O)cc2OC)ccc2c(/C=C/c3ccccc3)cc(=O)oc12` was 7%; that for `CCCc1c(NCc2ccc(C(=O)O)cc2OC)ccc(C(C)=O)c1O` was 73%.

The species named for a further assay is Cavia porcellus. In words: Percent inhibition of the leukotriene E4 (LTE4)-induced contraction of guinea pig tracheal spirals at 10 uM concentration; NS means data was not statistically significant. In kind it is functional. To be noted: Trachea. Put shortly:
as §1
In the case of `C=CCc1c(OCc2ccc(C(=O)O)cc2OC)cc2oc(-c3ccccc3)cc(=O)c2c1O`, the inhibition result is “Not statistically significant”.
The same measure, in the same setting: the result for `CCCN(C(=O)c1ccc(C(=O)O)cc1)c1ccc(C(C)=O)c(O)c1` reads “Not statistically significant”.
Same read-out and setting: the result for `CCCc1c(OCc2ccc(C(=O)NS(=O)(=O)c3ccccc3)cc2OC)ccc(C(C)=O)c1O` reads “Not statistically significant”; that for `CCCc1c(OCc2ccc(/C=C/C(=O)Nc3nn[nH]n3)cc2)ccc(C(C)=O)c1O`, “Not statistically significant”.
Turning to `CCCCOC(=O)c1ccc(OCc2ccc(C(=O)O)cc2OC)c(CCC)c1O`, the inhibition entry was “Not statistically significant”.
Turning to `COc1cc(C(=O)O)ccc1CNc1ccc(C(C)=O)c(O)c1`, the inhibition entry was “Not statistically significant”.
On to `CCCc1c(OCc2ccc(C(=O)O)cc2OC)ccc(C(C)=O)c1NC(C)=O`, for which the inhibition entry was “Not statistically significant”.
As to `CCCc1cc2c(cc1OCc1ccc(C(=O)O)cc1OC)C(=O)c1ccccc1-2`, the inhibition result is “Not statistically significant”.
Turning to `CCCc1c(OCc2ccc(C(=O)O)cc2OC)ccc(-c2ccc3ccccc3n2)c1O`, the inhibition result is “Not statistically significant”.
Take `CCCc1c(OCc2ccc(C(=O)O)cc2OC)ccc2c1C(=O)c1ccccc1-2`: the inhibition entry was “Not statistically significant”.
Turning to `CCCc1c(OCc2cccc(NS(=O)(=O)c3ccccc3)c2)ccc(C(C)=O)c1O`, the inhibition result is “Not statistically significant”.
Take `CCCCCCOc1cc(OCc2ccc(C(=O)O)cc2OC)ccc1C(C)=O`: the inhibition entry is “Not statistically significant”.
With `CCCc1c(OCc2ccc(C(=O)O)cc2OC)cc2oc(-c3ccccc3)cc(=O)c2c1O`, the inhibition entry was “Not statistically significant”.
Turning to `CCCc1c(OCc2ccc(C(=O)O)cc2OC)ccc(C(C)=O)c1NC(=O)c1ccccc1`, the inhibition entry was “Not statistically significant”.
In the case of `CCCc1c(O)cccc1OCc1ccc(C(=O)O)cc1OC`, the inhibition result is “Not statistically significant”.
In the case of `COc1cc(C(=O)O)ccc1COc1cc(O)c2c(=O)ccn(C)c2c1`, the inhibition entry is “Not statistically significant”.

The test system of the next assay is Cavia porcellus. In words: Compound (50 mg/kg, intraperitoneally) was tested in spontaneously breathing, conscious guinea pigs challenged with aerosolized LTD4 (60-min pretreatment).
Details: not given
The format is functional.
As for `CCCc1c(OCc2ccc(C(=O)O)cc2OC)ccc(C(=O)NC)c1O`, the Protection is given as 33%.
The same measure, in the same setting: the value for `COc1cc(C(=O)O)ccc1COc1ccc(C(C)=O)c(O)c1C` was 17%.

For the next assay, the species on record is Cavia porcellus. In words: Percent inhibition of the leukotriene D4 (LTD4)-induced contraction of guinea pig tracheal spirals at 50 uM concentration. The format is functional. The following applies: Trachea. Put shortly:
as §1
For `CCCCCC(=O)c1ccc(OCc2ccc(C(=O)O)cc2OC)c(CCC)c1O`, 50 µM produced 20% inhibition.
Consider `CCCCCCNC(=O)c1ccc(OCc2ccc(C(=O)O)cc2OC)c(CCC)c1O`, for which the inhibition at 50 µM turned out to be 27%.
With `CCCc1c(OCc2ccc(C(=O)O)cc2OC)ccc(C(=O)N2CCCC2)c1O`, the inhibition at 50 µM is 90%.
Same read-out and setting: the value for `CCCc1c(OCC(O)CSCC(=O)O)ccc(C(C)=O)c1O` (stereo not drawn) was 44%.

For a further assay, the species on record is Cavia porcellus. Nature of the assay: Inhibition of the leukotriene D4 (LTD4)-induced contraction of guinea pig tracheal spirals at 10 uM concentration. The format is functional. To be noted: Trachea. Put shortly:
as §1
In turn, `CCCc1c(OC(c2ccccc2)c2ccc(C(=O)O)cc2)ccc(C(C)=O)c1O` (stereo not drawn) registered an inhibition at 10 µM of 16%.
The same measure, in the same setting: the value for `CCCc1c(OCC(=O)c2ccc(C(=O)O)cc2)ccc(C(C)=O)c1O` was 66%; that for `CCCc1c(OCc2ccc(C(=O)NO)cc2OC)ccc(C(C)=O)c1O` was 65%; that for `CCCc1cc(C(C)=O)ccc1OCc1ccc(C(=O)O)cc1OC` was 67%.
Molecule `CCCc1c(OCc2cccc(N)c2)ccc(C(C)=O)c1O` gave an inhibition at 10 µM of 39%.
As for `COc1cc(C(=O)O)ccc1COc1ccc(C(C)=O)c(O)c1C`, testing at 10 µM gave an inhibition of 73%.
Still for that read-out and setting: the value for `CCCc1c(OCc2cc(Br)c(C(=O)O)cc2OC)ccc(C(C)=O)c1O` was 43%.
Molecule `CCCc1c(OCc2ccc(C(=O)O)cc2)ccc(C(=O)C(F)(F)F)c1O` registered an inhibition at 10 µM of 36%.
Regarding `CCCc1c(OCCCCSCC(=O)O)ccc(C(C)=O)c1O`, testing at 10 µM gave an inhibition of 75%.
Molecule `CCCc1c(OCc2ccc(/C=C/c3nn[nH]n3)cc2)ccc(C(C)=O)c1O` gave an inhibition at 10 µM of 44%.
On to `CCCc1c(OCc2ccc(OCCCc3nnn[nH]3)cc2)ccc(C(C)=O)c1O`, for which 10 µM produced 56% inhibition.
Take `CCCc1c(OCc2ccc(C(=O)O)cc2OC)ccc2c(=O)ccoc12`: the inhibition at 10 µM turned out to be 44%.
The molecule `CCCc1c(OCc2ccc(C(=O)OC)cc2OCCCn2cnnn2)ccc(C(C)=O)c1O` returned an inhibition at 10 µM of 75%.
`CCCc1c(OCc2ccc(C(=O)O)cc2OC)ccc(C(=O)Nc2ccccc2)c1O` yielded an inhibition at 10 µM of 25%.
Turning to `CCCc1c(OCCCSCCC(=O)O)ccc(C(C)=O)c1O`, the inhibition at 10 µM came to 50%.
`CCCc1cc(C(C)O)ccc1OCc1ccc(C(=O)O)cc1OC` (stereo not drawn) returned an inhibition at 10 µM of 44%.
In the case of `CCCc1c(OCc2ccc(C(=O)O)cc2[N+](=O)[O-])ccc(C(C)=O)c1O`, at 10 µM the inhibition was 93%.
On to `CCCc1c(OCc2cccc(NS(C)(=O)=O)c2)ccc(C(C)=O)c1O`, for which 10 µM produced 26% inhibition.
The molecule `CCCc1c(OCc2ccc(C(=O)O)cc2OC)ccc(C(=O)N2CCCC2)c1O` displayed an inhibition at 10 µM of 37%.
In turn, `CCCc1c(OCCCCCC(=O)O)ccc(C(C)=O)c1O` gave an inhibition at 10 µM of 52%.
In turn, `CCCc1c(OCc2ccc(C(=O)O)cc2OCC)ccc(C(C)=O)c1O` came in with an inhibition at 10 µM of 83%.
`CCCc1c(OCC(O)CSCC(=O)O)ccc(C(C)=O)c1O` (stereo not drawn) displayed an inhibition at 10 µM of 19%.
The same measure, in the same setting: the value for `CCCc1c(OCc2ccc(C(=O)O)cc2)ccc(C(C)=O)c1O` was 100%; that for `CCCc1c(OCc2ccc(C(=O)NS(C)(=O)=O)cc2OC)ccc(C(C)=O)c1O` was 97%; that for `CCCCCCNc1cc(OCc2ccc(C(=O)O)cc2OC)ccc1C(C)=O` was 11%.
On to `CCCc1c(OCCCCSCCC(=O)O)ccc(C(C)=O)c1O`, for which the inhibition at 10 µM was determined as 74%.
Same read-out and setting: the result for `CCCc1c(OCCCS(=O)(=O)CC(=O)O)ccc(C(C)=O)c1O` reads 34%.
With `CCCc1c(OCCCCC(=O)O)ccc(C(C)=O)c1O`, the inhibition at 10 µM is 18%.

The species entered for a further assay is Cavia porcellus. Nature of the assay: Percent inhibition of the leukotriene D4 (LTD4)-induced contraction of guinea pig tracheal spirals at 3.3 uM concentration. The format is functional. The following applies: Trachea, in the assay text read “leukotriene E4 (LTE4)” for “leukotriene D4 (LTD4)”. The procedure, abridged:
as §1
Molecule `CCCc1c(OCc2ccc(C(=O)O)cc2OCCCn2cnnn2)ccc(C(C)=O)c1O` displayed an inhibition at 3.3 µM of 87%.
Molecule `CCCc1c(OCc2ccc(C(=O)O)cc2OCCCC#N)ccc(C(C)=O)c1O` came in with an inhibition at 3.3 µM of 78%.
Same read-out and setting: the value for `CCCc1c(OCc2ccc(-c3nn[nH]n3)cc2)ccc(C(C)=O)c1O` was 76%; that for `CCCc1c(OCc2ccc(-c3nn[nH]n3)c(Br)c2)ccc(C(C)=O)c1O` was 66%; that for `CCCc1c(OCc2cccc(NC(=O)CCC(=O)O)c2)ccc(C(C)=O)c1O` was 62%.
In turn, `CCCc1c(OCc2ccc(C(=O)NS(C)(=O)=O)cc2OC)ccc(C(C)=O)c1O` gave an inhibition at 3.3 µM of 37%.

The species named for a further assay is Cavia porcellus. In words: Percent inhibition of the leukotriene D4 (LTD4)-induced contraction of guinea pig tracheal spirals at 4 uM concentration. The format is functional. The following applies: Trachea. Put shortly:
as §1
Molecule `COc1cc(C(=O)O)ccc1COc1ccc(C(C)=O)c(O)c1C` returned an inhibition at 4 µM of 33%.
Regarding `CCCc1c(OCc2ccc(/C=C/C(=O)O)c(OC)c2)ccc(C(C)=O)c1O`, the inhibition at 4 µM amounted to 66%.
The molecule `CCCc1c(OCc2ccc(C(=O)O)cc2[N+](=O)[O-])ccc(C(C)=O)c1O` showed an inhibition at 4 µM of 57%.
As to `CCCc1c(OCc2ccc(C(=O)O)cc2)ccc(C(C)=O)c1O`, testing at 4 µM gave an inhibition of 36%.
Molecule `CCCc1c(OCc2ccc(OC)c(/C=C/C(=O)O)c2)ccc(C(C)=O)c1O` had an inhibition at 4 µM of 63%.

By inhibition is commonly meant the relative decrease from the control value, in per cent.

The values above are taken from ChEMBL document CHEMBL1124444, “Hydroxyacetophenone-derived antagonists of the peptidoleukotrienes” (1989).
